Consider 11 compounds from ChEMBL document CHEMBL1124528, “Tetrahydrothiadiazoloisoquinolines: synthesis and inhibition of phenylethanolamine-N-methyltransferase” (J Med Chem, 1989).

The test system of assay [1] is Phenylethanolamine N-methyltransferase (rabbit). In words: Ability to inhibit rabbit adrenal PNMT norepinephrine to epinephrine (E13), in vitro, at 10 e-4 M compound concentration. The settings on record: Oryctolagus cuniculus.
Assay [2] shares this test system. The assay can be described thus: Ability to inhibit rabbit adrenal PNMT norepinephrine to epinephrine (E13), in vitro, at 10 e-6 M. The settings on record: Oryctolagus cuniculus.
Assay [3] shares this test system. In words: Ability to inhibit rabbit adrenal phenylethanolamine N-methyl-transferase norepinephrine to epinephrine (E13), in vitro, at 10 e-6 M. As to conditions: Oryctolagus cuniculus.
Assay [4] has as its system Mus musculus. The assay can be described thus: Maximum inactive dose that causes decrease in endogenous adrenal epinephrine/norepinephrine ratio, when administered perorally in mice.
The next assay relates to Rattus norvegicus. In words: Ability to inhibit [3H]epinephrine biosynthesis was determined in the adrenal medulla of rats by administering 3 mg/kg of compound orally. The class given is functional. As to conditions: po.
For assay [5], the system named is Mus musculus. In words: Minimum active dose that causes decrease in endogenous adrenal epinephrine/norepinephrine ratio, when administered perorally in mice. It is filed as functional. A digest of the protocol: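 Mice dosed orally b.i.d. (chronic administration), then adrenal E and NE content measured and the decrease in E/NE ratio determined. Minimum active dose is the lowest dose significant at p < 0.05 versus control by Student's t test.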

Assay [6] has as its system Mus musculus. In words: Minimum active dose that causes decrease in endogenous epinephrine/norepinephrine ratio, when administered perorally in mice. It is filed as functional. A digest of the protocol:
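Mice given compound orally, b.i.d., as chronic dosing, then adrenal gland E and NE content measured to give the E/NE ratio. Minimum active dose is the lowest dose giving p < 0.05 vs control by Student's t test.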

As for `Nc1nc2ccc3c(c2s1)CNCC3`, the results for the inhibition in assay [1] and in assay [2] were 41% and 15%, respectively. As to `c1cc2nnsc2c2c1CCNC2`, the inhibition (usually the relative decrease from the control value, in per cent) in assay [3] is 91%. For `Cl.c1cc2snnc2c2c1CCNC2`, the MID in the assay with Mus musculus [4] amounted to 6.25 mg/kg. For the same compound, the inhibition in vivo (in general, the change of the read-out against control, counted positive when it falls) at 3 mg/kg with Rattus norvegicus came out at 87%. In the assay on Mus musculus [5], the MAD is 12.5 mg/kg. Turning to `c1nc2c3c(ccc2[nH]1)CCNC3`, the inhibition in assay [3] is 0%. On to `Oc1nc2c3c(ccc2[nH]1)CCNC3`, for which the inhibition in assay [1] is 4%; in assay [2], 1%. Consider `Clc1cc2snnc2c2c1CCNC2`, for which the inhibition worked out at 98% in assay [1] and 51% in assay [2]. `c1ccc2c3c(ccc2c1)CCNC3` gave an inhibition in assay [3] of 14%.

On to `Cl.Clc1ccc2c(c1Cl)CNCC2`, for which, in the assay with Mus musculus [4], the MID is 2.5 mg/kg. Moreover, the MAD with Mus musculus [6] stood at 5 mg/kg. In the assay with Rattus norvegicus, this compound showed an inhibition in vivo at 3 mg/kg of 50%. In turn, `c1nc2ccc3c(c2s1)CNCC3` had an inhibition in assay [3] of 24%. On to `Oc1nc2c3c(ccc2s1)CCNC3`, for which the inhibition in assay [1] came to 37%; in assay [2], 3%.

On to `c1cc2[nH]nnc2c2c1CCNC2`, for which the inhibition in assay [3] turned out to be 20%.
